# Only some compounds are listed: those with a hit (about 3.9% of all), similar ones and a draw of the others.
# CRFBP-R2 agonist: agonists of CRF-BP/CRF-R2 complex, primary screen, cell-based, HEK293, calcium dye fluorescence, uHTS | CRF-binding protein / CRF receptor 2 complex (human) | calcium dye fluorescence (FLIPR); percent of saturating CRF peptide response | activation, % at 13.2 µM | 350,000 tested, 0.46% active | AID 588473, 2011;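 active = activation of at least 50%, plus an integration ratio under a set limit after plate pattern correction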;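 also: plate controls were neutral control wells without compound for no effect and CRF at EC100 for full effect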
# TAAR1 antag: human TAAR1 antagonists, primary screen, Fluo-8 calcium fluorescence, CHO RD-HGA16 cells. inhibition, % at 3 µM. antagonist. AID 624466, 2012. 360,000 tested, 1.5% active. Trace amine-associated receptor 1 (Homo sapiens), Q96RJ0;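 active = inhibition above a per-plate cutoff, the mean inhibition of test compounds on that plate plus 3 SD, cut at about 49% in these data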;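 also: 0% = DMSO plus EC80 beta-PEA response and 100% = DMSO alone without agonist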
# Target sequence (Q96RJ0 whole entry, looked up): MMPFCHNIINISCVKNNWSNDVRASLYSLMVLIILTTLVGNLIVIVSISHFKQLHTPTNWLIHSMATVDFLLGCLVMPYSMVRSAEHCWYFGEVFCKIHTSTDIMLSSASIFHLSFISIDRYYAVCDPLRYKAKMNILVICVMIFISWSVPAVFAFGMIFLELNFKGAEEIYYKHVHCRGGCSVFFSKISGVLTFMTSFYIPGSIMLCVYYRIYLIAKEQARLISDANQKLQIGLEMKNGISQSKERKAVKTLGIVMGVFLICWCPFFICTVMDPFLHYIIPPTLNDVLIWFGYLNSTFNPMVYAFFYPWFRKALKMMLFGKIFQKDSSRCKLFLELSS
#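 Test system: hTAAR1-expressing CHO RD-HGA16 cells, Gα16-coupled; Probe or stimulus: EC80 β-phenethylamine stimulus; Compound dosing: single nominal final test compound concentration of 3 µM; Timing: 140 s kinetic read after compound, 140 s after agonist; Signal: Fluo-8 calcium-sensitive fluorescence; Measure: % inhibition of agonist calcium response; Controls: DMSO and EC80 PEA controls.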
# TMEM16A act: TMEM16A chloride channel activators or potentiators, primary screen, cell-based, HTS. Anoctamin-1 (Mus musculus), Q8BHY3. HEK293 TMEM16A/YFP-H148Q/I152L, iodide quench fluorescence; stronger effect = lower value. B-score at 10 µM. 340,000 tested, 0.3% active. AID 623877, 2012;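 active = fluorescence-ratio B-score plate-corrected deviation score at least 3 library SD below zero, with starting fluorescence score within 5 deviations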;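 also: channel opened by trigger with iodide after compound preincubation; score built on the fluorescence ratio of max minus min over baseline; more negative score means more quench and so TMEM16A activation or potentiation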
# TMEM16A inh: TMEM16A chloride channel inhibitors, primary screen, cell-based, HTS; Anoctamin-1 (Mus musculus), Q8BHY3; HEK293 TMEM16A/YFP iodide influx fluorescence, ionomycin; normalized B-score (activity score, 25-100; higher = stronger inhibition) at 10 µM; 310,000 tested, 1.2% active; AID 588511, 2011;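 active = ratio plate-corrected score three or more library SD toward inhibition, starting fluorescence score within five deviations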;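 also: score derived from kinetic fluorescence span divided by baseline fluorescence per well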
# CRFBP-R2 block: antagonists of CRF-BP/CRF-R2 complex, primary screen, cell-based, HEK293, calcium dye fluorescence, uHTS; AID 588475, 2011; inhibition, % at 11.8 µM; CRF-induced calcium fluorescence; 350,000 tested, 0.59% active;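 active = inhibition of the ligand-induced calcium signal above about 50% at the single tested concentration, limit read from the data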
# TAAR1 agonist: human TAAR1 agonists, primary screen, Fluo-8 calcium fluorescence, CHO RD-HGA16 cells. activation, % at 3 µM. Trace amine-associated receptor 1 (Homo sapiens), Q96RJ0. vehicle wells 0%, saturating PEA agonist 100%. AID 624467, 2012. 360,000 tested, 0.99% active;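 active = activation above the mean activation of all test compounds in the run plus 3 SD, cut at about 38% in these data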
#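 System: CHO-derived RD-HGA16 cells with stable Gα16 and human TAAR1. Times: 17-24 h plating, Fluo-8 75 min 37 °C, 30 min RT. Measured by: calcium-sensitive Fluo-8 signal, excitation 470-495, emission 515-575 nm. Read-out basis: % activation relative to PEA EC100 response. Control set: DMSO and PEA EC100. Repeats: no replicates (n 1).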
# TAAR1 nonsel count: nonselective antagonists in TAAR1 counter-screen cells, counter-screen for hTAAR1 antagonist project, cell-based, fluorescence, calcium | shares compounds with TAAR1 antag | inhibition, % at 3 µM | 2,400 tested, 77% active | counterscreen cell line, antagonist mode; in the data active = inhibition above about 22%;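 also: CHO-Ga16 host cells stimulated with ATP at an EC80 level; 0% = agonist EC80 plus vehicle and 100% = vehicle without agonist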
# TAAR1 ant conf: human TAAR1 antagonists, retest of hits, confirmation, cell-based, fluorescence. inhibition, % at 3 µM. 2,400 tested, 40% active. AID 651785, 2012. shares compounds with TAAR1 antag. TAAR1-expressing cells, fluorescence antagonist read-out; in the data active = inhibition above about 49%;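 also: CHO-Ga16 host cells challenged with agonist PEA near its EC80; 0% = agonist at EC80 plus vehicle and 100% = vehicle with no agonist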
# Ga16 ag counter: calcium activation in Ga16-expressing cells, counter-screen for TAAR1 antagonist project, cell-based, fluorescence | shares compounds with TAAR1 antag | agonist counterscreen | activation, % at 3 µM | 2,400 tested, 18% active | AID 651953, 2012; in the data active = activation above about 12%;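 also: 0% = vehicle wells and 100% = saturating stimulus response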
# TAAR1 ag counter: TAAR1 activation by candidate antagonists – cell-based, fluorescence, counter-screen for TAAR1 antagonist project; shares compounds with TAAR1 antag; hTAAR1 cell line, agonist mode; activation, % at 3 µM; 2,400 tested, 2% active; AID 651955, 2012; in the data active = activation above about 37%;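 also: CHO cells stably expressing TAAR1 with calcium dye readout; 0% = DMSO vehicle and 100% = full agonist response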
# * marks the source's active call; other numbers are inactive results; i = inactive; nt = not tested or not shown.
SMILES,CRFBP-R2 agonist,TAAR1 antag,TMEM16A act,TMEM16A inh,CRFBP-R2 block,TAAR1 agonist,TAAR1 nonsel count,TAAR1 ant conf,Ga16 ag counter,TAAR1 ag counter
O=C(Nc1ccc(N2CCOCC2)c(S(=O)(=O)Nc2ccccc2Cl)c1)c1ccc(F)cc1,19,70*,i,nt,-12,9,36*,53*,13*,14
CCCCn1c(N)c(N(CCOC)C(=O)C2CC(=O)N(c3ccc(CC)cc3)C2)c(=O)[nH]c1=O (stereo unspecified),0,-12,i,nt,-1,9,nt,nt,nt,nt
CCOc1ccc(CN(C)C(=O)CNC(=O)C2CCCCC2)cc1OC,0,9,i,i,1,-6,nt,nt,nt,nt
CCc1nc2ccc(C(=O)NCCOc3ccc(OC)cc3)cn2c1N(C)Cc1cccs1,nt,62*,nt,nt,nt,0,29*,33,5,1
CCc1ccc2c(c1)NC(=O)C2(C)Cc1ccc(C(F)(F)F)o1 (stereo unspecified),nt,9,nt,nt,nt,-1,nt,nt,nt,nt
N=C1/C(=C\c2ccc(-c3cc(Cl)cc(Cl)c3)o2)C(=O)N=C2SC=C(c3ccccc3)N12,-1,-2,i,i,9,-1,nt,nt,nt,nt
CCOCCCNC(=O)C(c1ccc(C)cc1)N(Cc1cccs1)C(=O)c1ccccn1 (stereo unspecified),-5,61*,i,i,6,18,30*,55*,12*,13
COc1ccc(C)cc1NC(=O)CCc1c(C)nn(-c2ccc(N3CCCCC3)nn2)c1C,0,50*,i,i,2,8,31*,43,6,4
CC1(c2ccc3c(c2)OCCO3)NC(=O)N(CC(=O)c2ccc[nH]2)C1=O (stereo unspecified),8,5,i,nt,-21,7,nt,nt,nt,nt
CCCCCc1c(-c2ccccc2F)ncn1CCc1ccccc1OC,nt,60*,nt,nt,nt,18,39*,59*,21*,48*
Cc1cccc(NS(=O)(=O)c2ccc(C(=O)N3CCN(c4ccccc4O)CC3)cc2)c1C,-1,83*,i,i,-7,23,38*,46,13*,11
O=C(N1CCOCC1)C1(c2ccc(Cl)cc2)CCCC1,2,-7,i,i,-6,13,nt,nt,nt,nt
O=S(=O)(c1ccccc1)N1CCN(c2nc(-c3cccnc3)nc3ccccc23)CC1,5,69*,i,nt,-19,13,26*,48,10,12
O=C(CN1CCN(c2ccccn2)CC1)Nc1ccccc1C(=O)Nc1ccccc1,-3,65*,i,i,12,10,27*,44,7,6
CCn1cnc2sc(C(=O)N(Cc3ccc(N(C)C)cc3)Cc3ccco3)c(C)c2c1=O,-1,54*,i,i,0,24,23*,38,7,14
NS(=O)(=O)c1ccc(CNC(=O)c2cc(-c3cccs3)nc3ccccc23)cc1,5,69*,i,i,-20,15,36*,51*,9,12

# Assay outcomes (PubChem)
